In ChEMBL document CHEMBL4834436, “Discovery of the S1P2 Antagonist GLPG2938 (1-[2-Ethoxy-6-(trifluoromethyl)-4-pyridyl]-3-[[5-methyl-6-[1-methyl-3-(trifluoromethyl)pyrazol-4-yl]pyridazin-3-yl]methyl]urea), a Preclinical Candidate for the Treatment of Idiopathic Pulmonary Fibrosis” (J Med Chem, 2021):
In brackets after ≈: the same amount, converted by molar mass. Activity calls are given as the source filed them. The rule behind the calls is not given here.

Columns and labels:
[1] = molecular target: T1, Sphingosine 1-phosphate receptor 2 (Homo sapiens, UniProt O95136); assay: Antagonist activity at human S1P2 receptor expressed in CHO cells assessed as EC80 S1P-induced calcium flux measured for 3 mins by fluorescence assay; type: functional, cell-based
T1 sequence (O95136 whole entry): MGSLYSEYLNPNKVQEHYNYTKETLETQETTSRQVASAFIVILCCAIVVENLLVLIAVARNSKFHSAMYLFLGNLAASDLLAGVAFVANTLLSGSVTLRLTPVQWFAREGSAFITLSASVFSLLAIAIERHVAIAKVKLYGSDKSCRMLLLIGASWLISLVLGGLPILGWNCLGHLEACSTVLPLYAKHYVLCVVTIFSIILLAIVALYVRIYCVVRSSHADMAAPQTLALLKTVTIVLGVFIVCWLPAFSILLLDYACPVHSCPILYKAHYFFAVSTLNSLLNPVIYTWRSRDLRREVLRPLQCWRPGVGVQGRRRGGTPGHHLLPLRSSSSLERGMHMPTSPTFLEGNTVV
How it was run: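 Same dye-loaded, starved human S1P2-CHO cells; after agonist readout, 15 min at 37 °C, then stimulated with S1P at EC80, fluorescence read 3 min. Max/baseline ratio normalized to vehicle and S1P EC80. 10-point 1/3 dilutions from 20 μM final; IC50 derived; geometric mean of ≥2 runs.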

[2] = Volume of distribution at steady state in Sprague-Dawley rat at 1 mg/kg, iv measured up to 24 hrs by LC-MS/MS analysis; type: ADME, organism-based; conditions: in vivo, read-out: Vdss
How it was run: (§1)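 Male Sprague-Dawley rats (6–8 weeks), n = 3 per route; iv bolus 1 mg/kg in PEG200/water 60/40; gavage 5 or 10 mg/kg in PEG400/MC 0.5% after ≥12 h fast. Li-heparin plasma sampled to 24 h, LC-MS/MS, noncompartmental analysis. Plasma protein binding: 5 μM compound, 4 h incubation.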

[3] = Clearance in CD1 mouse at 1 mg/kg, iv measured up to 24 hrs by LC-MS/MS analysis; type: ADME, organism-based; conditions: in vivo
How it was run: (§2)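 Male CD1 mice, composite design, n = 6 per route; iv 1 mg/kg in PEG200/water 60/40, oral gavage 5 mg/kg in Tween 80/MC 0.5% or PEG400/MC 0.5% after ≥12 h fast. Li-heparin blood sampled to 24 h, plasma by LC-MS/MS; noncompartmental analysis. Plasma protein binding: 5 μM compound, 4 h incubation.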

[4] = Thermodynamic solubility in FaSSIF; type: physicochemical; conditions: read-out: Therm_solubility
[5] = Half life in CD1 mouse at 1 mg/kg, iv measured up to 24 hrs by LC-MS/MS analysis; type: ADME, organism-based; conditions: in vivo; how it was run: as §2
[6] = Volume of distribution at steady state in beagle dog at 1 mg/kg, iv measured up to 24 hrs by LC-MS/MS analysis; type: ADME, organism-based, Canis lupus familiaris; conditions: in vivo, read-out: Vdss
How it was run: (§3)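 Non-naive male Beagle dogs (n = 3) given 1 mg/kg iv as 10 min infusion; after 3-day washout, oral gavage 5 or 1 mg/kg in PEG400/MC 0.5% or MC 0.5% after ≥12 h fast. Jugular or cephalic blood into lithium heparin to 24 h; plasma analysed. Plasma protein binding: 5 μM compound, 4 h incubation.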

[7] = Plasma protein binding beagle dog plasma at 5 uM incubated for 4 hrs; type: ADME, cell-free, Canis lupus familiaris; conditions: read-out: PPB (converted); how it was run: as §3
[8] = Clearance in Sprague-Dawley rat at 1 mg/kg, iv measured up to 24 hrs by LC-MS/MS analysis; type: ADME, organism-based; conditions: in vivo; how it was run: as §1
[9] = Plasma protein binding CD1 mouse plasma at 5 uM incubated for 4 hrs; type: ADME, cell-free; conditions: read-out: PPB (converted); how it was run: as §2
[10] = Oral bioavailability in CD1 mouse at 5 mg/kg measured up to 24 hrs by LC-MS/MS analysis; type: ADME, organism-based; conditions: in vivo; how it was run: as §2
[11] = molecular target: T1, Sphingosine 1-phosphate receptor 2; assay: Antagonist activity at recombinant human S1P2 receptor in HFL1 cells assessed as inhibition of EC80 S1P-induced IL8 release incubated for 16 to 24 hrs in absence of HSA by ELISA; type: functional, cell-based
How it was run: (§4)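 HFL-1 lung fibroblasts seeded in 96- or 384-well plates, then medium replaced by starvation medium with 1% heat-inactivated FBS, ±1.95% HSA (2% HSA condition), 16–24 h. 10-point 1/3 dilutions, 30 μM top final, 1 h, then S1P at EC80 (without HSA: 1 μM 96-well or 0.5 μM 384-well; with HSA: 5 or 2 μM).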

[12] = Oral bioavailability in Sprague-Dawley rat at 5 mg/kg measured up to 24 hrs by LC-MS/MS analysis; type: ADME, organism-based; conditions: in vivo; how it was run: as §1
[13] = Intrinsic clearance unbound in mouse liver microsomes at 1 uM […] by LC-MS/MS analysis; type: ADME, Microsome
[14] = Half life in Sprague-Dawley rat at 1 mg/kg, iv measured up to 24 hrs by LC-MS/MS analysis; type: ADME, organism-based; conditions: in vivo; how it was run: as §1
[15] = Thermodynamic solubility in FaSSGF at pH 1.6; type: physicochemical; conditions: read-out: Therm_solubility
[16] = molecular target: Voltage-gated inwardly rectifying potassium channel KCNH2 (Homo sapiens, UniProt Q12809); assay: Inhibition of human ERG
Sequence of Voltage-gated inwardly rectifying potassium channel KCNH2 (Q12809 whole entry): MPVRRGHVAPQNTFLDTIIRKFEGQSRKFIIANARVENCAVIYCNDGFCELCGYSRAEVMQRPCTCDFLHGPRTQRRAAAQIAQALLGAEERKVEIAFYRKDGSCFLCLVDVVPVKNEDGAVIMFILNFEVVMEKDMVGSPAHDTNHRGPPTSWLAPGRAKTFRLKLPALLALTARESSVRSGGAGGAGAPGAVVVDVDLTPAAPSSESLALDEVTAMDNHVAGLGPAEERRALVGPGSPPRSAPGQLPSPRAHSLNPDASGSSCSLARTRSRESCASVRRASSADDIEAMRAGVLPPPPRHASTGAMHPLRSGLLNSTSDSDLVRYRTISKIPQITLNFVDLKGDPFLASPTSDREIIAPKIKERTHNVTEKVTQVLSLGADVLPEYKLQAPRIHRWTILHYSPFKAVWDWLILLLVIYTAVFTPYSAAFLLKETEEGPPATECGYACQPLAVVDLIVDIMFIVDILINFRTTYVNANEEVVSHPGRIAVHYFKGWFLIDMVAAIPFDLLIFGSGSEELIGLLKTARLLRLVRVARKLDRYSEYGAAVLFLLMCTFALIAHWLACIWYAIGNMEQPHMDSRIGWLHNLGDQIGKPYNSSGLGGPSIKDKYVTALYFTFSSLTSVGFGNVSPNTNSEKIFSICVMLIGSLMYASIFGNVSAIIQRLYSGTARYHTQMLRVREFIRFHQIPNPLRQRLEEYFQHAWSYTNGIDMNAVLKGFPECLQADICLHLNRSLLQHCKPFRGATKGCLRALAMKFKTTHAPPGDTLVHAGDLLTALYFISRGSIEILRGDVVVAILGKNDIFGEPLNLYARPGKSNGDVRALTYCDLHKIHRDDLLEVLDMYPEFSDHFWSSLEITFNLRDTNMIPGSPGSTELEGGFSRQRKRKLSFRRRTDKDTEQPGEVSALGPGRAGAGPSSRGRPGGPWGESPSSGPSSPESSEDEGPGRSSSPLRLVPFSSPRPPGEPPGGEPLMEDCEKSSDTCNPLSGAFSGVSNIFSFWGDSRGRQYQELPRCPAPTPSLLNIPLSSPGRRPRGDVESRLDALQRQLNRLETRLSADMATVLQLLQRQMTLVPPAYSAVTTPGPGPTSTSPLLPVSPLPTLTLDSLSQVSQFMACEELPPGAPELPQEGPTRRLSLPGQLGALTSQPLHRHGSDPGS

[17] = Clearance in beagle dog at 1 mg/kg, iv measured up to 24 hrs by LC-MS/MS analysis; type: ADME, organism-based, Canis lupus familiaris; conditions: in vivo; how it was run: as §3
[18] = molecular target: T1, Sphingosine 1-phosphate receptor 2; assay: Antagonist activity at recombinant human S1P2 receptor in HFL1 cells assessed as inhibition of EC80 S1P-induced IL8 release incubated for 16 to 24 hrs in presence of 2% HSA by ELISA; type: functional, cell-based; how it was run: as §4
Fibroblast = assay: Prevention of S1P-induced human pulmonary fibroblasts contraction in collagen gel lattice mixture pretreated with TGFbeta for 72 hrs followed by treated at 0.5 to 5 uM compound incubated for 2 hrs then treated with S1P for 1 hr; type: functional, cell-based; conditions: dose 0.5-5 µM, time 96.0 hrs, in the assay text read “96 hrs” for “72 hrs”
How it was run: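 Normal human lung fibroblasts pretreated 4 days with 1 ng/mL TGF-β, embedded in neutralized collagen I gels (200,000 cells/gel), kept 72 h in serum-free FGM with TGF-β for stress build-up. Compound added for 2 h, then 1 μM S1P; gels released and incubated 1 h at 37 °C; gel area imaged. Mean with 95% CI.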

[19] = Half life in beagle dog at 1 mg/kg, iv measured up to 24 hrs by LC-MS/MS analysis; type: ADME, organism-based, Canis lupus familiaris; conditions: in vivo; how it was run: as §3
[20] = molecular target: T1, Sphingosine 1-phosphate receptor 2; assay: Antagonist activity at recombinant human S1P2 receptor in HFL1 cells assessed as inhibition of EC80 S1P-induced IL8 release measured as unbound concentration incubated for 16 to 24 hrs in presence of 2% HSA by ELISA; type: functional, cell-based; conditions: filed as antagonist, time 16-24 hrs
How it was run: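 IL8 IC50 from the 2% HSA condition converted to free IC50 = IC50 × fu,medium, where fu,medium is estimated from human plasma protein binding fraction unbound and the serum percentage used in the assay.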

[21] = Intrinsic clearance unbound in human liver microsomes at 1 uM […] by LC-MS/MS analysis; type: ADME, Microsome
[22] = Plasma protein binding Sprague-Dawley rat plasma at 5 uM incubated for 4 hrs; type: ADME, cell-free; conditions: read-out: PPB (converted); how it was run: as §1
Mus musculus = assay: Antifibrotic activity against intranasal bleomycin-induced C57BL/6 mouse lung fibrosis model assessed as reduction in Ashcroft score at 1 to 10 mg/kg, po twice daily for 14 days; type: functional, organism-based; conditions: dose 1-10 mg/kg, time 14.0 day
How it was run: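 Male C57BL/6 mice (7–8 weeks on arrival, one week acclimation) given bleomycin intranasally; prophylactic oral dosing twice daily for 14 days. Lungs scored histologically by Matsuse-modified Ashcroft score; 14–15 mice per group; Mann–Whitney vs bleomycin/vehicle.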

[23] = molecular target: T1, Sphingosine 1-phosphate receptor 2; assay: Antagonist activity at recombinant human S1P2 receptor expressed in CHO cells assessed as EC80 S1P-induced activation incubated for 4 hrs in presence of [35S]GTPgammaS by Topcount reader; type: functional, cell-based
How it was run: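 Membranes from stable lines overexpressing recombinant human S1P2, preincubated with PVT-WGA SPA beads, mixed with compound serial dilutions, [35S]GTPγS and S1P at EC80. Incubated 4 h at room temperature, centrifuged, scintillation counted. Antagonist mode; IC50 as geometric mean of ≥2 runs.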

[24] = Volume of distribution at steady state in CD1 mouse at 1 mg/kg, iv measured up to 24 hrs by LC-MS/MS analysis; type: ADME, organism-based; conditions: in vivo, read-out: Vdss; how it was run: as §2

Compound: CCOc1cc(NC(=O)NCc2cc(C)c(-c3cn(C)nc3C(F)(F)F)nn2)cc(C(F)(F)F)n1
- IC50 [1]: 8.8 µM
- Vd [2]: 0.35 L/kg
- clearance [3]: 4 mL/min/kg
- solubility thermodynamic [4]: 23 µg/mL (≈ 45.7 µM)
- half-life [5]: 2.3 h
- Vd [6]: 1.1 L/kg
- fraction unbound at 4 h, 5 µM [7]: 0.003
- clearance [8]: 1.52 mL/min/kg
- fraction unbound at 4 h, 5 µM [9]: 0.001
- bioavailability [10]: 64%
- IC50 [11]: 0.029 µM
- bioavailability [12]: 29%
- CL free [13]: 140 mL/min/kg
- half-life [14]: 2.7 h
- solubility thermodynamic [15]: 2.7 µg/mL (≈ 5.36 µM)
- inhibition (INH) [16]: Not Active
- clearance [17]: 1.67 mL/min/kg
- IC50 [18]: 0.087 µM
- Activity (Fibroblast): Active
- half-life [19]: 7.6 h
- fIC50 [20]: 0.6 nM
- CL free [21]: < 38.3 mL/min/kg
- fraction unbound at 4 h, 5 µM [22]: < 0.001
- Activity (Mus musculus): Active
- IC50 [23]: 29 µM
- Vd [24]: 0.81 L/kg
